# Candida biofilm = kills Candida albicans biofilms; C. albicans biofilm + clotrimazole, Alamar Blue; 0.14% of 85,000 active; inhibition, % at 6 µM;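 active = inhibition above 20%; inactive = inhibition below 20%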;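 note: preformed 24 hr biofilms exposed to compound for 48 hr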
# FAK blocker = FAK (human) kinase inhibition; inhibition, %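 (tested at 7 µM)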; Q05397; AID 727; 0.84% of 97,000 active; biochemical FAK kinase activity assay; in the data active = inhibition above about 19%
# Pyk2 oligo antag = antagonists of human Pyk2 oligomerization; Q14289; Q293 cells, Pyk2 FERM NanoBiT luminescence; stronger effect = lower value; z-score (the deposit names both 25 µM and 10 µM); 0.83% of 99,000 active; AID 1347419;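 active = Z-score of -3 or lower, scaled per plate to the spread of control and sample wells; inactive = z-score above -3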;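 note: negative z-score means lost luminescence so less FERM oligomerization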
# tolC growth inh = growth inhibitors of E. coli BW25113 tolC mutant; OD615; 2.2% of 65,000 active; growth inhibition, % at 10 µM (by protocol);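 active = growth inhibition at or above a cutoff equal to the mean over every tested compound plus 3 SD, cut at about 60% in these data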;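 note: growth measured after 20 h incubation at 37 °C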
#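 Signal: optical density read at 615 nm; Assay system: E. coli ΔtolC::kan strain BW25113; Times: 20 h incubation with compound, 37 °C; Dosing: 10 µM final, single dose.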
# PostGolgi ctrl = yeast control strain growth, post-Golgi counter-screen; efflux-deficient yeast background strain, growth absorbance A615, 16 h; 5% of 98,000 active; inhibition, % at 10 µM
# PostGolgi yeast = growth inhibition of a yeast mutant, post-Golgi transport screen | 0.9% of 98,000 active | inhibition, % at 10 µM | AID 739 | post-Golgi transport phenotypic cell assay;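 note: yeast cells grown in 1536-well plates; yeast grown about 18 h at 30C before absorbance read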
# Hits are given with their value; i = inactive; nt = no result given. Compounds with a hit are over-represented: about 6.9% of the library has one in this group of screens. Cut-off read from the data, not from the text of the source, unless noted: active = inhibition above about 30%; inactive = the rest.
SMILES,Candida biofilm,FAK blocker,Pyk2 oligo antag,tolC growth inh,PostGolgi ctrl,PostGolgi yeast
CC(C)NC(=O)Cn1c(SCC(=O)N2CCc3ccccc3C2)nc2ccccc21,i,nt,i,i,i,i
CCOC(=O)c1cc2sccc2n1CCCN1C(=O)c2ccccc2C1=O,i,i,i,i,32,i
CCOC(=O)C1CCN(CC(=O)Nc2cc(C)nn2-c2nc3ccccc3s2)CC1,i,i,i,nt,i,i
CCOC(=O)CSc1nc(C)c(C(=O)OCC)s1,i,i,i,i,i,i
O=C(CN1CCC(NC(=O)c2cccc(F)c2)CC1)NCc1ccccc1F,i,i,i,i,i,i
CCC(C)NC(=O)c1ccccc1NC(=O)COc1ccc(OC)cc1 (stereo unspecified),i,i,i,nt,i,i
COC(=O)c1ccccc1NC(=O)c1ccc2c(c1)OCCO2,i,i,i,89,i,i
CC1CCCN(C(=S)NCCc2ccccc2)C1 (stereo unspecified),i,i,i,nt,32,i
CCOC(=O)N1CCN(c2c(F)cc3[nH]c(=S)[nH]c3c2Br)CC1,nt,i,i,i,33,i
COc1ccc(CCCc2nnc(SCC(=O)Nc3nccs3)n2C)cc1C,i,i,i,i,45,i
C=CCn1c(SCc2ccc(OC)cc2)nnc1-c1cccnc1,i,i,i,i,i,i
CC(C)c1ccc(Nc2nc(NCc3ccco3)nc(N3CCOCC3)n2)cc1,nt,i,i,66,i,i
O=C(Nc1cc(S(=O)(=O)N2CCCC2)ccc1Cl)C1=COCCO1,i,i,i,nt,i,i
Cc1ccc(C)c(N(CC(=O)Nc2cc(Cl)ccc2Oc2ccccc2)S(C)(=O)=O)c1,nt,i,i,nt,i,i
O=S(=O)(/N=C/N1CCOCC1)c1ccc(Cl)cc1,i,i,i,i,i,i
Cc1cc(C)nc(SCC(=O)Nc2ccc(Br)cn2)n1,i,i,i,i,i,i
CCOC(=O)c1ccc(N2C(=O)c3n[nH]c(C)c3C2c2ccccc2)cc1 (stereo unspecified),i,i,-3.1,i,i,i
CC(C)N(Cc1nc(-c2ccccc2)no1)C(=O)Cc1ccccc1,i,i,nt,i,i,i
COc1ccccc1OCC(=O)N/N=C1\CCc2ccccc21,i,i,i,nt,i,i
Cc1sc2nc(SCC(=O)N3CCCCC3)[nH]c(=O)c2c1C,i,i,i,i,nt,nt
COC(=O)c1cc2sc(Cl)cc2n1CC(=O)N1CCCc2ccccc21,i,i,i,i,36,i
O/N=C/c1ccccc1OCc1ccccc1Cl,nt,i,i,nt,i,i
COC(=O)c1sccc1NC(=O)c1csc(C)c1,i,i,i,98,i,i
O=S(=O)(NC1CC2CCC1C2)c1ccc(Br)s1 (stereo unspecified),i,i,i,i,91,90
O=C(N1CCOCC1)N1CCC(c2nc(-c3ccc(S(=O)(=O)N4CCOCC4)cc3)no2)CC1,i,i,i,nt,i,i
SMILES,Candida biofilm,FAK blocker,Pyk2 oligo antag,tolC growth inh,PostGolgi ctrl,PostGolgi yeast
O=C(N1CCN(c2cccc(Cl)c2)CC1)C1(S(=O)(=O)c2ccc(Cl)cc2)CC1,i,i,i,nt,90,80
CCOC(=O)Cc1csc(NC(=O)c2c(O)c3ccccc3n(CC(C)C)c2=O)n1,i,i,i,nt,32,i
O=C(NCC(c1cccnc1)N1CCN(c2ccccc2F)CC1)c1ccccc1 (stereo unspecified),i,nt,nt,i,i,i
Cc1onc(-c2c(Cl)cccc2Cl)c1C(=O)NCCCN1CCOCC1,i,i,i,i,i,i
O=[N+]([O-])c1cc(C(F)(F)F)ccc1N/N=C/c1cc2ccccc2nc1Cl,nt,i,nt,nt,i,44
CC(=O)Nc1nc2ccccc2n1Cc1ccccc1C,i,i,i,98,i,i
COc1ccc(-c2nn(C)c(=O)c3ccccc23)cc1NS(C)(=O)=O,i,i,i,i,i,i
Cn1cc(S(=O)(=O)CC(=O)Nc2ccc3c(c2)OCCO3)c2ccccc21,23,i,i,i,nt,nt
Cc1ccc(C2C(C(=O)c3ccco3)=C(O)C(=O)N2c2nnc(C)s2)cc1 (stereo unspecified),i,i,i,nt,i,i
Oc1ccc(-c2csc(-c3ccccc3)n2)cc1O,i,i,i,nt,59,i
COc1ccc(-c2cc(N)n(S(=O)(=O)c3c(F)c(F)c(F)c(F)c3F)n2)cc1OC,i,i,i,i,68,104
O=C(CCn1cnc2ccccc2c1=O)Nc1ccc(Cl)c(Cl)c1,41,i,i,nt,i,i
O=C(c1ccco1)N1CCN(C(=O)c2cnn3c(C(F)(F)F)cc(-c4cccs4)nc23)CC1,i,i,i,i,i,i
Cc1cccc(C(=O)NCc2nnc(SCC(=O)N3CCN(c4ccccc4)CC3)n2C)c1,i,i,i,i,nt,nt
O=C(CSc1nc2ccsc2c(=O)n1NC(=O)c1ccccc1)Nc1nccs1,i,i,i,i,nt,nt
O=C(NCC(=O)N(Cc1ccccc1)C(C(=O)NC1CCCC1)c1cccnc1)c1ccco1 (stereo unspecified),i,i,i,nt,nt,nt
CC(C)Oc1ccc(Cn2c(=O)sc3ccccc32)cc1,i,i,-3.3,nt,nt,nt
CCCCNS(=O)(=O)c1ccc2nc(SCC(=O)Nc3sccc3C#N)[nH]c2c1,i,i,-3.7,i,i,i
CCn1c(SCC(=O)N2CCCC2)nc2c1c(=O)n(C)c(=O)n2C,i,i,i,i,i,i
Cc1noc(C)c1C(=O)OCC(=O)Nc1cc(Cl)ccc1Oc1ccccc1,i,i,i,nt,38,i
Cc1ccccc1NC(=O)Cc1nnc(SCC(=O)c2ccc(Br)cc2)n1C,i,i,i,nt,i,i
C/C(Cn1cnc([N+](=O)[O-])n1)=N\NC(=O)c1cccc(F)c1,i,i,i,nt,nt,nt
CC(=O)Nc1sc2c(c1C(c1ccccc1)N1CCOCC1)CCCC2 (stereo unspecified),i,i,i,nt,i,i
C=CCn1cc(C(=O)NCc2ccco2)c(=O)c2cc(S(=O)(=O)N3CCCCCC3)ccc21,nt,i,i,68,i,i
O=S(=O)(Nc1nc2ccccc2s1)c1ccc(Br)s1,i,i,i,76,33,i
SMILES,Candida biofilm,FAK blocker,Pyk2 oligo antag,tolC growth inh,PostGolgi ctrl,PostGolgi yeast
COc1cc(/C=C(/C#N)c2ccc(F)cc2)ccc1OCc1ccc(C(=O)O)o1,i,i,i,100,i,i
CCOc1cc(-c2c(C#N)c(=O)[nH]c3c2c(C)nn3-c2ccc(F)cc2)ccc1O,i,nt,i,97,i,i
CSc1nsc(SCC(=O)Nc2ccc(Br)cn2)n1,nt,i,i,nt,38,i
Cc1ccc(-n2ncc(C#N)c2/N=C/N(C)C)cc1,i,i,i,i,33.3,i
COC(=O)CSc1nc(N)c(C#N)c(-c2ccco2)c1C#N,nt,i,i,nt,32,i
COCCN1C=C(C(=O)OC)C(c2cc(Br)c(OC)c(OC)c2)C(C(=O)OC)=C1,i,i,-3.4,i,i,i
O=C(NCc1ccco1)c1cc(S(=O)(=O)N2CCOCC2)ccc1Cl,i,i,i,i,35,i

# Source: PubChem
